Assay [1] concerns Cryptococcus neoformans. The assay can be described thus: Antimelanogenic activity in non-melanized Cryptococcus neoformans var. grubii assessed as inhibition of pigmentation at 0.5 ug/mL after 10 days by microtiter plate assay in presence of 1 mM catecholamine. In kind it is functional. In a few lines:
(§1)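 Overnight non-melanized culture diluted in fresh defined minimal medium to OD about 0.010–0.020. Cells were exposed to compound from DMSO stock in microtiter wells containing 1 mM catecholamine (epinephrine, dopamine or L-dopa) and grown 10 days at 30 °C. Melanization/pigmentation was scored visually against cell-only and DMSO controls.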

Assay [2] has as its system Cryptococcus neoformans. Kind of assay: Antimelanogenic activity in non-melanized Cryptococcus neoformans var. grubii assessed as inhibition of pigmentation at 200 ug/mL after 10 days by microtiter plate assay in presence of 1 mM catecholamine. The class given is functional. In a few lines: (§2)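 Broth assay in microtiter plates. An overnight culture of non-melanized C. neoformans var. grubii is diluted in fresh defined minimal medium to OD about 0.010–0.020. It is exposed to single sublethal concentrations (from DMSO; cells/DMSO control) in medium with 1 mM catecholamine (epinephrine, dopamine or L-dopa) at 30 °C. Pigmentation is scored visually at 10 days, with an additional check at 21 days.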

Assay [3] relates to Cryptococcus gattii. The assay can be described thus: Antifungal activity in Cryptococcus neoformans var. gattii assessed as clear halo diameter at 20 ug after 6 to 8 days by halo assay in presence of epinephrine. Conditions: read-out: DIZ. In kind it is functional, Cryptococcus bacillisporus. In a few lines: (§3)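 Paper-disk diffusion halo assay on lawns of C. neoformans (MAT α; var. grubii H99 serotype A, var. gattii serotype B) in defined minimal medium agar with 1 mM catecholamine (L-dopa, dopamine or epinephrine). Compounds were dissolved in DMSO and applied to 6.5 mm disks, which were dried 3 h at RT. Plates were incubated at 30 °C for 6–8 days and the clear halo diameter was measured in mm.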

In assay [4] the test system is Cryptococcus neoformans. Kind of assay: Antimelanogenic activity in non-melanized Cryptococcus neoformans var. grubii assessed as inhibition of pigmentation at 0.0625 ug/mL after 10 days by microtiter plate assay in presence of 1 mM catecholamine. The class given is functional. In a few lines: as §1
For assay [5], the system named is Cryptococcus neoformans. Kind of assay: Antifungal activity in Cryptococcus neoformans var. grubii assessed as clear halo diameter at 20 ug after 6 to 8 days by halo assay in presence of dopamine. In kind it is functional. Conditions: read-out: DIZ. In a few lines:
as §3

The test system of assay [6] is Cryptococcus gattii. The assay can be described thus: Antifungal activity in Cryptococcus neoformans var. gattii assessed as clear halo diameter at 20 ug after 6 to 8 days by halo assay in presence of L-dopa. Conditions: read-out: DIZ. In kind it is functional, Cryptococcus bacillisporus. In a few lines:
as §3

Assay [7] deals with Cryptococcus neoformans. The assay can be described thus: Antifungal activity in Cryptococcus neoformans var. grubii assessed as clear halo diameter at 20 ug after 6 to 8 days by halo assay in presence of L-dopa. Conditions: read-out: DIZ. The class given is functional. In a few lines: as §3
The test system of assay [8] is Cryptococcus gattii. Kind of assay: Antifungal activity in Cryptococcus neoformans var. gattii assessed as clear halo diameter at 2 ug after 6 days by halo assay in presence of 1 mM L-dopa. The class given is functional, Cryptococcus bacillisporus. In a few lines: as §3
The test system of assay [9] is Cryptococcus gattii. Kind of assay: Antifungal activity in Cryptococcus neoformans var. gattii assessed as clear halo diameter at 20 ug after 6 to 8 days by halo assay in presence of dopamine. In kind it is functional, Cryptococcus bacillisporus. Conditions: read-out: DIZ. In a few lines: as §3
In assay [10] the test system is Cryptococcus neoformans. Kind of assay: Antifungal activity in Cryptococcus neoformans var. grubii assessed as clear halo diameter at 2 ug after 6 days by halo assay in presence of 1 mM L-dopa. In kind it is functional. In a few lines: as §3
For assay [11], the system named is Cryptococcus neoformans. Kind of assay: Antifungal activity in Cryptococcus neoformans var. grubii assessed as clear halo diameter at 20 ug after 6 to 8 days by halo assay in presence of epinephrine. Conditions: read-out: DIZ. In kind it is functional. In a few lines:
as §3

Assay [12] relates to Cryptococcus neoformans. Kind of assay: Antimelanogenic activity in non-melanized Cryptococcus neoformans var. grubii assessed as inhibition of pigmentation at 0.8 ug/mL after 10 days by microtiter plate assay in presence of 1 mM catecholamine. In kind it is functional. In a few lines: as §2
Assay [13] has as its system Cryptococcus neoformans. Kind of assay: Antimelanogenic activity in non-melanized Cryptococcus neoformans var. grubii assessed as inhibition of pigmentation at 0.8 ug/mL after 21 days by microtiter plate assay in presence of 1 mM catecholamine. In kind it is functional. In a few lines:
as §2

Assay [14] relates to Cryptococcus gattii. Kind of assay: Antimelanogenic activity in Cryptococcus neoformans var. gattii assessed as halo diameter surrounded by non-melanized cells at 20 ug after 6 to 8 days by halo assay in presence of epinephrine. The class given is functional, Cryptococcus bacillisporus. Conditions: read-out: DIZ. In a few lines: (§4)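 Paper-disk diffusion halo assay on a lawn of C. neoformans (MAT α; var. grubii H99 serotype A, var. gattii serotype B). Medium is defined minimal medium agar with 1 mM catecholamine (L-dopa, dopamine or epinephrine). Compound is delivered from DMSO stock onto 6.5 mm disks, which are dried 3 h at RT. Incubation is 30 °C for 6–8 days. The read-out is halo diameter (mm), with the halo checked for non-melanized cells.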

Assay [15] deals with T1, Laccase (Trametes versicolor, UniProt O94222).
T1 sequence (O94222 whole entry): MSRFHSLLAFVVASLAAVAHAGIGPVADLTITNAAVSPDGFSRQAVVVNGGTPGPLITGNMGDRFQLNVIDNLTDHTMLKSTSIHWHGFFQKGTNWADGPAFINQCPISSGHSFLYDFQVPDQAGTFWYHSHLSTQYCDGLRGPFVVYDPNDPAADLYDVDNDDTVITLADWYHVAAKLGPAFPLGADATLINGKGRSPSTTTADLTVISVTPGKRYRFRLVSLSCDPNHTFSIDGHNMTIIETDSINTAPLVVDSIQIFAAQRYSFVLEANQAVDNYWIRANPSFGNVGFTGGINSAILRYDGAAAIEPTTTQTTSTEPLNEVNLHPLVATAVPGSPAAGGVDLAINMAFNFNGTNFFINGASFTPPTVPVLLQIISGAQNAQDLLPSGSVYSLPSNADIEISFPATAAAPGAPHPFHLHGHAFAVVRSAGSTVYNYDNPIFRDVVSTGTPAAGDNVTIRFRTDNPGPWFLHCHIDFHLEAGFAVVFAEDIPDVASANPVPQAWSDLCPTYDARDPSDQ
Kind of assay: Inhibition of Trametes versicolor laccase assessed as production of dopachrome using 300 uM L-dopa as substrate preincubated for 30 mins before substrate addition. In a few lines:
(§5)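 Cell-free assay with purified Trametes versicolor laccase. Inhibitor (0–1 mM range) is preincubated with the enzyme for 30 min before substrate is added. Substrates are epinephrine 100 μM, dopamine 200 μM or L-dopa 300 μM. Dopachrome formation is monitored colorimetrically at 480 nm. IC50 is taken from dose-response curves, mean of two experiments with SE; NaN3 is the positive control.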

The subject of assay [16] is Human immunodeficiency virus. Kind of assay: Inhibition of DNA polymerase activity of HIV reverse transcriptase at 10 uM.
Assay [17] in a line: Inhibition of laccase in Cryptococcus neoformans var. grubii assessed as production of dopachrome using 100 uM epinephrine as substrate preincubated for 30 mins before substrate addition. In a few lines:
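Whole-cell laccase assay. C. neoformans var. grubii is grown in asparagine salts without glucose to raise laccase, then permeabilized with toluene-ethanol (1:4). Inhibitor (0–1 mM range) is preincubated for 30 min before adding 100 μM epinephrine. Dopachrome is read at 480 nm. IC50 is the mean of two experiments with SE; NaN3 is the positive control.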

Assay [18] relates to Cryptococcus neoformans. The assay can be described thus: Antimelanogenic activity in non-melanized Cryptococcus neoformans var. grubii assessed as onset day of melanization at 0.6 uM by drop test assay in presence of 1 mM L-dopa (reference value: 6 days). In kind it is functional. In a few lines:
(§6)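 Drop test. C. neoformans culture at 10^7 cells/mL is dosed with compound at 0, 0.06, 0.2, 0.6 and 2 μM. It is dropped onto defined minimal medium plates with 1 mM L-dopa and incubated at 30 °C until melanization occurs. The read-out is the onset day of melanization.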

Assay [19] concerns Cryptococcus neoformans. The assay can be described thus: Antimelanogenic activity in non-melanized Cryptococcus neoformans var. grubii assessed as delay of melanization by drop test assay in presence of 1 mM L-dopa. The class given is functional. In a few lines: as §6
Assay [20] has as its target T1, Laccase. Kind of assay: Inhibition of Trametes versicolor laccase assessed as production of dopachrome using 200 uM dopamine as substrate preincubated for 30 mins before substrate addition. In a few lines:
as §5

Assay [21] deals with Cryptococcus neoformans. The assay can be described thus: Antimelanogenic activity in Cryptococcus neoformans var. grubii assessed as halo diameter surrounded by non-melanized cells at 20 ug after 6 to 8 days by halo assay in presence of dopamine. In kind it is functional. Conditions: read-out: DIZ. In a few lines:
as §4

Assay [22] has as its target T1, Laccase. The assay can be described thus: Inhibition of Trametes versicolor laccase assessed as production of dopachrome using 100 uM epinephrine as substrate preincubated for 30 mins before substrate addition. In a few lines: as §5
Assay [23] relates to Cryptococcus neoformans. Kind of assay: Antimelanogenic activity in Cryptococcus neoformans var. grubii assessed as halo diameter surrounded by non-melanized cells at 20 ug after 6 to 8 days by halo assay in presence of epinephrine. In kind it is functional. Conditions: read-out: DIZ. In a few lines:
as §4

In assay [24] the test system is Cryptococcus neoformans. The assay can be described thus: Antimelanogenic activity in Cryptococcus neoformans var. grubii assessed as halo diameter surrounded by non-melanized cells at 10 ug after 6 days by halo assay in presence of 1 mM L-dopa. In kind it is functional. In a few lines: as §4
The test system of assay [25] is Cryptococcus gattii. The assay can be described thus: Antimelanogenic activity in Cryptococcus neoformans var. gattii assessed as halo diameter surrounded by non-melanized cells at 10 ug after 6 days by halo assay in presence of 1 mM L-dopa. The class given is functional, Cryptococcus bacillisporus. In a few lines:
as §4

Assay [26] has as its system Cryptococcus neoformans. Kind of assay: Antimelanogenic activity in non-melanized Cryptococcus neoformans var. grubii assessed as onset day of melanization at 2 uM by drop test assay in presence of 1 mM L-dopa (reference value: 6 days). In kind it is functional. In a few lines:
as §6

Assay [27] relates to Cryptococcus neoformans. The assay can be described thus: Antimelanogenic activity in non-melanized Cryptococcus neoformans var. grubii assessed as onset day of melanization at 0.06 uM by drop test assay in presence of 1 mM L-dopa (reference value: 6 days). In kind it is functional. In a few lines:
as §6

Assay [28] deals with Cryptococcus gattii. Kind of assay: Antimelanogenic activity in Cryptococcus neoformans var. gattii assessed as halo diameter surrounded by non-melanized cells at 20 ug after 6 to 8 days by halo assay in presence of dopamine. The class given is functional, Cryptococcus bacillisporus. Conditions: read-out: DIZ. In a few lines:
as §4

Assay [29] concerns Cryptococcus gattii. The assay can be described thus: Antimelanogenic activity in Cryptococcus neoformans var. gattii assessed as halo diameter surrounded by non-melanized cells at 20 ug after 6 to 8 days by halo assay in presence of L-dopa. In kind it is functional, Cryptococcus bacillisporus. Conditions: read-out: DIZ. In a few lines: as §4
The subject of assay [30] is Cryptococcus neoformans. Kind of assay: Antimelanogenic activity in Cryptococcus neoformans var. grubii assessed as halo diameter surrounded by non-melanized cells at 20 ug after 6 to 8 days by halo assay in presence of L-dopa. Conditions: read-out: DIZ. The class given is functional. In a few lines:
as §4

From ChEMBL document CHEMBL1914291, “Ptilomycalin A inhibits laccase and melanization in Cryptococcus neoformans” (Bioorg Med Chem, 2011) come the findings set out here.

The source made the active and inactive calls. The rule behind the calls is not given here.

As to `Clc1ccc(COC(Cn2ccnc2)c2ccc(Cl)cc2Cl)c(Cl)c1` (centres undefined), in [1], the result was inactive.

Turning to `O=C(O)CNCP(=O)(O)O`, the outcome in assay [2] was inactive.

For the compound `C[C@@H]1[C@H](O)[C@@H](C)/C=C/C=C/C=C/C=C/C=C/C=C/C=C/[C@H](O[C@@H]2O[C@H](C)[C@@H](O)[C@H](N)[C@@H]2O)C[C@@H]2O[C@](O)(C[C@@H](O)C[C@@H](O)[C@H](O)CC[C@@H](O)C[C@@H](O)CC(=O)O[C@H]1C)C[C@H](O)[C@H]2C(=O)O` [AMPHOTERICIN B], the zone of inhibition at 20 µg/disc in assay [3] came out at 18 mm; in [5], 18 mm; in assay [6], 17 mm; in assay [7], 21 mm; in [9] it was 22 mm; in [11], 18 mm. The outcome in assay [4] was inactive. For the same compound, the “diameter of the inhibition zone (DIZ)” value in [8] turned out to be 10 mm; in [10], 15.5 mm.

One may read the IC50 as the concentration that inhibits the measured activity by half. The inhibition is how much of the control response was suppressed. High values mean strong suppression, low ones little suppression. `CC[C@H]1CCCC[C@@]2(C[C@@H]3CC[C@@H]4[C@H](C(=O)OCCCCCCCCCCCCCCCC(=O)N(CCCN)CCCCN)[C@]5(CCC[C@@H](C)O5)NC(=[N+]34)N2)O1.[Cl-]` [PTILOMYCALIN A]: the outcome in assay [12] and in [13] was Active. In addition, the zone of inhibition at 20 µg/disc in assay [14] stood at 12 mm; in assay [21] it was 15 mm; in assay [23], 12 mm; in [28], 18 mm; in [29], 17 mm; in assay [30] it was 17 mm. Also, the IC50 came to 5.8 µM in assay [15], 7.3 µM in assay [17], 4.9 µM in assay [20] and 4.7 µM in assay [22]. Moreover, the inhibition in [16] stood at 60%. In addition, the Time in assay [18] stood at 20 days; in [26] it was 25 days; in assay [27], 9 days. For the same compound, the Activity result in assay [19] was “Dose-dependent effect”. Moreover, the “diameter of the inhibition zone (DIZ)” value in assay [24] is listed as 13.5 mm; in [25], 9.5 mm.

In the case of `[N-]=[N+]=[N-]` [SODIUM AZIDE], the half-inhibitory concentration (IC50) in [15] was found to be 279 µM; in assay [17], 329 µM; in assay [20], 257 µM; in assay [22] it was 263 µM.
